Assay outcomes (PubChem)
The sample as a whole holds a higher share of hits than the screen did.
PostGolgi ctrl: yeast control strain growth, post-Golgi counter-screen. efflux-deficient yeast background strain, growth absorbance A615, 16 h. inhibition, % at 10 µM. 98,000 compounds, 5% hits. AID 738
Yeast growth inh: yeast BB579 growth reduction in restrictive medium; S. cerevisiae BB579 growth, OD615, 48 h; inhibition, % at 10 µM; 140,000 compounds, 0.51% hits; AID 804;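 active = inhibition above a set limit, 3 SD over the mean compound inhibition, cut at about 44% in these data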
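System: DeaD yeast strain BB579; buffer or medium: CSMM-D dextrose restrictive medium; technique: OD at 615 nm; schedule: 4 h cell preincubation, 48 h compound exposure, 30 °C humidified; doses: single 10 µM dose; controls: amphotericin B 10 µg/mL, positive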
Yeast lifespan up: extends the lifespan of yeast | S. cerevisiae growth with nicotinamide, OD615; deaD strain in restrictive glucose medium | inhibition of the nicotinamide effect, % at 10 µM | 130,000 compounds, 0.68% hits;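 active = inhibition above a set limit, placed 3 SD over the median of all compounds, cut at about 26% in these data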;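 also: 0% = nicotinamide-treated wells and 100% = cells grown without nicotinamide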
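Assay system: engineered S. cerevisiae DeaD replicative-lifespan strain, galactose-grown log-phase cells; Buffer or medium: CSMM-D glucose medium, restrictive; Probe or stimulus: nicotinamide 1.5 mM; Compound: single dose 10 µM compound, 0.25% DMSO; Schedule: 4 h preincubation then 48 h treatment at 30 °C; Technique: OD615 measurement.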
PostGolgi yeast: growth inhibition of a yeast mutant, post-Golgi transport screen; 98,000 compounds, 0.9% hits; AID 739; post-Golgi transport phenotypic cell assay; inhibition, % at 10 µM;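 also: yeast cells grown in 1536-well plates; yeast grown about 18 h at 30C before absorbance read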
Starred values were filed as active, the others as inactive; . = no result shown. Rule as the data show it, unless noted: active = inhibition above about 30%; inactive = the rest.

SMILES	PostGolgi ctrl	Yeast growth inh	Yeast lifespan up	PostGolgi yeast
O=C1c2ccccc2N2C(=O)c3ccccc3C2N1O (configuration not stated)	5	-33	39*	8
COc1ccc(S(=O)(=O)Cc2ccc(C(=O)N3CCN(c4cc(Cl)ccc4C)CC3)o2)cc1	32*	-21	-6	-8
O=C(CN1CCC(O)(c2ccc3c(c2)OCO3)CC1)N1CCOCC1	2	-13	-3	-5
CCCc1cc(-c2nc(N)ncc2-c2ccc3c(c2)OCCCO3)c(O)cc1OC	40*	-32	2	-12
CCOC(=O)C1CCCN(S(=O)(=O)c2cc(OCC(N)=O)c(C)cc2Cl)C1 (configuration not stated)	33*	-74	-11	-1
O=C(Nc1ccc(Cl)c(Cl)c1)N(Cc1cccnc1)Cc1ccco1	105*	-15	-7	96*
COC(=O)c1ncccc1SC	.	1	-7	.
Cc1ccc(SCCNS(=O)(=O)c2ccc(F)cc2)cc1	48*	-19	-2	-4
O=C(OCn1nnc2ccccc2c1=O)c1ccc(N2CCOCC2)c([N+](=O)[O-])c1	.	-22	7	.
Cc1ccc(-n2ncc3c(N4CCCC4)ncnc32)c(C)c1	33*	-33	-18	0
CC1CC(C)CN(C(=O)C(NS(=O)(=O)c2ccc(Br)s2)c2ccccc2)C1 (configuration not stated)	.	-4	0	.
Cc1ccc(C(=O)NN2C(=O)/C(=C/c3cn(C)c4ccccc34)SC2=S)cc1	.	-20	3	.
Clc1ccc(-c2nc3cnccn3c2NC2CCCC2)cc1	31*	9	-6	22
C=CCn1c(-c2ccc(S(=O)(=O)N3CCOCC3)cc2)csc1=Nc1ccccc1	29	-15	-27	-1
O=C(c1csc2c1CCCCC2)N1CCN(c2ncccn2)CC1	8	-18	22	-2
Cc1c(OCc2ccccc2)c(=O)ccn1Cc1ccc(Cl)cc1	43*	-15	-8	-2
COc1ccc(CNC(=O)CSc2nnc(Cn3nnc4ccccc43)n2C)cc1	-5	-2	-11	23
c1ccc(-c2cn3c4c(sc3n2)CCCC4)cc1	13	-60	-25	-5
COC(=O)C1=C(C(=O)OC)C(c2cc(Cl)ccc2O)c2sc(=O)[nH]c2S1 (configuration not stated)	11	-39	49	-3
COCCNS(=O)(=O)c1ccccc1	-4	-36	-9	-9
Cn1cc(SCC(=O)N2CCN(c3ccccc3)CC2)c2ccccc21	9	-80	-2	-11
CO/C([O-])=N/c1c[n+](-c2ccc(Cl)cc2)no1	19	-34	-1	3
COc1cc2c(cc1NC(=O)CSc1nnc(Cc3cccs3)n1C)oc1ccccc12	35*	-79	-12	-9
Cc1ccccc1-n1nc(C)c2cc(C(=O)N3CCN(S(=O)(=O)c4ccc(F)cc4)CC3)sc21	19	-15	-17	37*
Cc1oc(-c2ccccc2F)nc1CSCC(=O)NCc1ccc2c(c1)OCO2	-8	-13	-29	-13
SMILES	PostGolgi ctrl	Yeast growth inh	Yeast lifespan up	PostGolgi yeast
Cc1nn(-c2ccc(Cl)c(Cl)c2)c(=O)c2ccccc12	49*	-32	-24	-1
C(=C\c1ccccc1)/CN1CCN(c2ncnc3c2oc2ccccc23)CC1	31*	-45	-7	21
CCCn1c(=O)n(C)c(=O)c2c(SCC(=O)NCc3ccco3)nc(C3CC3)nc21	5	-11	-1	6
Cc1cccc(N2CCN(c3ccc(N4C(=O)CCCC4=O)cc3[N+](=O)[O-])CC2C)c1 (configuration not stated)	.	8	0	.
CCC(c1nnnn1C(C)C)N1CCN(C2CCCC2)CC1 (configuration not stated)	4	-23	7	20
CCCC(c1nnnn1Cc1ccco1)N1CCN(C(=O)c2ccco2)CC1 (configuration not stated)	-10	-31	0	0
Cc1ccc(Cl)cc1N1CCN(C(c2ccc(C#N)cc2)c2nnnn2C2CCCC2)CC1 (configuration not stated)	2	0	-3	-6
Cc1cc(N/N=C/c2ccc(Cl)cc2Cl)nc(NCc2ccccc2)n1	.	99*	-14	.
Cc1cc(C)n2nc(C(=O)NCc3ccccc3)nc2n1	-3	5	-9	-4
Clc1ccc(-n2nnnc2-c2ccccc2)cc1	8	-1	-21	17
COc1ccc(C(=O)Nc2nc(-c3cccs3)cs2)cc1	16	-15	-7	1
CCOC(=O)C1CCCN(C(=O)c2cc(Nc3ccc(OC)cc3)nc3ccccc23)C1 (configuration not stated)	15	-25	-3	22
Cc1ccc(Cn2c(C(=O)O)cc3sccc32)cc1	.	-34	26*	.
